The subject of data set [1] is B16-F10. Briefly: Induction of apoptosis in mouse B16F10 cells assessed as late apoptosis cells at 12.5 uM incubated for 48 hrs in presence of apoptosis inhibitor z-VAD-fmk by Annexin-V-FITC/propidium iodide staining-based flow cytometric analysis (reference value: 3.13%). The data set is classed as functional.
Data set [2] deals with B16-F10. Briefly: Induction of apoptosis in mouse B16F10 cells assessed as necrosis cells at 25 uM incubated for 48 hrs by Annexin-V-FITC/propidium iodide staining-based flow cytometric analysis (reference value: 0.186%). The data set is classed as functional. The procedure, abridged:
(§1)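 F10 cells were exposed to 0, 3.125, 6.25, 12.5 or 25 µM for 48 h. Cells were stained with Annexin V/PI and read by flow cytometry. Data are mean ± SD of three independent experiments.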
(In general: Flow cytometry measures light scatter and fluorescence of single cells or particles in a stream.)

Data set [3] concerns B16-F10. The experiment in a line: Induction of apoptosis in mouse B16F10 cells assessed as viable cells at 25 uM incubated for 48 hrs in presence of apoptosis inhibitor z-VAD-fmk by Annexin-V-FITC/propidium iodide staining-based flow cytometric analysis (reference value: 92.5%). The data set is classed as functional. As to conditions: B16-F10, 48 h, read-out: Activity.
A short description of data set [4]: Inhibition of 5-LOX assessed as calcium ionophore A23187-stimulated LTB4 production preincubated for 30 mins followed by calcium ionophore A23187 addition and measured after 30 mins by ELISA.
The subject of data set [5] is B16-F10. The experiment in a line: Induction of apoptosis in mouse B16F10 cells assessed as early apoptosis cells at 12.5 uM incubated for 48 hrs by Annexin-V-FITC/propidium iodide staining-based flow cytometric analysis (reference value: 2.93%). The data set is classed as functional. The procedure, abridged: as §1
Data set [6] deals with B16-F10. Briefly: Induction of apoptosis in mouse B16F10 cells assessed as early apoptosis cells at 25 uM incubated for 48 hrs in presence of apoptosis inhibitor z-VAD-fmk by Annexin-V-FITC/propidium iodide staining-based flow cytometric analysis (reference value: 3.83%). The data set is classed as functional.
The test system of data set [7] is B16-F10. Briefly: Antiproliferative activity against mouse B16F10 cells incubated for 48 hrs by MTT assay. The data set is classed as functional, cell-based. As to conditions: B16-F10, 48 h. In short, it runs like this:
(§2)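 MTT assay on F10 (murine melanoma), HeLa, A549, MCF-7 and 293T (human renal epithelium) cells. IC50 given as mean ± SD of three independent experiments.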

The test system of data set [8] is B16-F10. The experiment in a line: Induction of apoptosis in mouse B16F10 cells assessed as late apoptosis cells at 25 uM incubated for 48 hrs in presence of apoptosis inhibitor z-VAD-fmk by Annexin-V-FITC/propidium iodide staining-based flow cytometric analysis (reference value: 3.13%). It is filed as functional.
The subject of data set [9] is B16-F10. The experiment in a line: Induction of apoptosis in mouse B16F10 cells assessed as early apoptosis cells at 6.25 uM incubated for 48 hrs by Annexin-V-FITC/propidium iodide staining-based flow cytometric analysis (reference value: 2.93%). The data set is classed as functional. In short, it runs like this:
as §1

Data set [10] relates to B16-F10. The experiment in a line: Induction of cell cycle arrest in mouse B16F10 cells assessed as cell accumulation at G2 phase at 12.5 uM incubated for 48 hrs by propidium iodide staining-based flow cytometric analysis (reference value: 22.43%). It is filed as functional.
The test system of data set [11] is B16-F10. The experiment in a line: Induction of cell cycle arrest in mouse B16F10 cells assessed as increase in cell accumulation at G2 phase at incubated for 48 hrs by propidium iodide staining-based flow cytometric analysis. It is filed as functional.
The test system of another data set is HEK-293T. The experiment in a line: Antiproliferative activity against human 293T cells incubated for 48 hrs by MTT assay. It is filed as cell-based. The procedure, abridged: as §2
(Formazan colour is commonly taken as a measure of viable cells.)

Data set [12] relates to B16-F10. Briefly: Induction of apoptosis in mouse B16F10 cells assessed as necrosis cells at 3.125 uM incubated for 48 hrs by Annexin-V-FITC/propidium iodide staining-based flow cytometric analysis (reference value: 0.186%). It is filed as functional. The procedure, abridged: as §1
The subject of data set [13] is B16-F10. The experiment in a line: Induction of cell cycle arrest in mouse B16F10 cells assessed as cell accumulation at G1 phase at 25 uM incubated for 48 hrs by propidium iodide staining-based flow cytometric analysis (reference value: 59.73%). The data set is classed as functional.
In data set [14] the test system is B16-F10. The experiment in a line: Induction of apoptosis in mouse B16F10 cells assessed as necrosis cells at 6.25 uM incubated for 48 hrs in presence of apoptosis inhibitor z-VAD-fmk by Annexin-V-FITC/propidium iodide staining-based flow cytometric analysis (reference value: 0.558%). It is filed as functional.
A further data set concerns A549. The experiment in a line: Antiproliferative activity against human A549 cells incubated for 48 hrs by MTT assay. It is filed as functional, cell-based. The following applies: A549, 48 h. The procedure, abridged:
as §2

The test system of data set [15] is B16-F10. Briefly: Induction of cell cycle arrest in mouse B16F10 cells assessed as cell accumulation at G2 phase at 3.125 uM incubated for 48 hrs by propidium iodide staining-based flow cytometric analysis (reference value: 22.43%). It is filed as functional.
Data set [16] in a line: Toxicity in mouse B16F10 cells implanted in nude mouse assessed as change in body weight at 20 to 40 mg/kg, ip administered once per 2 days for 14 days. As to conditions: in vivo. The data set is classed as organism-based. The procedure, abridged:
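Nude mice carried subcutaneous right-flank xenografts of 5×10^6 F10 cells. At about 100 mm3 tumor size they were randomized into groups of six (twenty-four mice, four groups): vehicle or 20 or 40 mg/kg, given intraperitoneally once every two days for two weeks. Body weight was tracked during treatment.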

Data set [17] relates to B16-F10. Briefly: Antitumor activity against mouse B16F10 cells implanted in nude mouse assessed as reduction in tumor size at 20 mg/kg, ip administered once per 2 days for 14 days by caliper method. The data set is classed as functional. The procedure, abridged:
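Nude mice were given 5×10^6 F10 cells subcutaneously in the right flank. At about 100 mm3, 24 mice were randomized into four groups of vehicle or compound. Dosing was intraperitoneal every two days for two weeks. Tumor volume was recorded every other day. Tumors were excised and weighed after the last treatment, and body weight was monitored.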

Data set [18] concerns B16-F10. The experiment in a line: Induction of apoptosis in mouse B16F10 cells assessed as viable cells at 6.25 uM incubated for 48 hrs in presence of apoptosis inhibitor z-VAD-fmk by Annexin-V-FITC/propidium iodide staining-based flow cytometric analysis (reference value: 92.5%). The data set is classed as functional. As to conditions: B16-F10, 48 h, read-out: Activity.

The subject of data set [19] is B16-F10. Briefly: Induction of cell cycle arrest in mouse B16F10 cells assessed as cell accumulation at S phase at 3.125 uM incubated for 48 hrs by propidium iodide staining-based flow cytometric analysis (reference value: 14.16%). The data set is classed as functional.
The subject of a further data set is HeLa. The experiment in a line: Antiproliferative activity against human HeLa cells incubated for 48 hrs by MTT assay. It is filed as functional, cell-based. The procedure, abridged:
as §2

The subject of data set [20] is B16-F10. Briefly: Induction of cell cycle arrest in mouse B16F10 cells assessed as cell accumulation at S phase at 25 uM incubated for 48 hrs by propidium iodide staining-based flow cytometric analysis (reference value: 14.16%). The data set is classed as functional.

As usually defined, the IC50 is the concentration that inhibits the measured activity by half. For the compound `NS(=O)(=O)c1ccc(-n2nc(C(=O)NCCCN3CCOCC3)cc2-c2ccc(C(F)(F)F)cc2)cc1`, the Activity with B16-F10 [1] turned out to be 9.78%; with B16-F10 [2], 1.33%; in the data set on B16-F10 [5] it was 20.5%; in the data set on B16-F10 [6], 11.3%; in the data set with B16-F10 [8] it was 9.1%; in the data set with B16-F10 [9], 14.5%. The Activity is 30.41% with B16-F10 [10]; “Dose-dependent effect” in the data set with B16-F10 [11]; 0.597% with B16-F10 [12]; 50.93% in the data set with B16-F10 [13]; 0.155% with B16-F10 [14]; 28.69% with B16-F10 [15]. The Activity result in data set [16] is “Non-Toxic”; with B16-F10 [17], 1076.58 mm3; in the data set on B16-F10 [19], 11.16%; with B16-F10 [20] it was 12.87%. In addition, the viability at 25 µM in the data set with B16-F10 [3] was 78.8%. For the same compound, the IC50 in [4] stood at 0.68 µM; in the data set on B16-F10 [7] it was 6.43 µM; in the data set with HEK-293T, 194 µM; in the data set on A549 it was 11 µM; in the data set on HeLa, 8.08 µM. The viability at 6.25 µM with B16-F10 [18] was 88.8%.
